Reference: ChEMBL document CHEMBL2396553, “C3'-endo-puckered pyrrolidine containing PNA has favorable geometry for RNA binding: novel ethano locked PNA (ethano-PNA)” (Bioorg Med Chem, 2013)
The source made the active and inactive calls. The rule behind the calls is not given here.

What was measured:
[1] = test system: Nucleic Acid; experiment: Binding affinity to 5'-UGGAGUGAGACAAUGGUG mismatch RNA (unknown origin) assessed as melting temperature at 10 mM by UV-thermal denaturation assay; format: nucleic-acid assay; settings: 10 mM NaCl
In short: (§1)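 Each strand 1 µM (concentrations from nucleobase molar extinction coefficients) in 10 mM sodium phosphate pH 7.0 with 10 or 100 mM NaCl. Annealed 90 °C for 5 min, slow-cooled to room temperature then 0 °C. Absorbance at 260 nm followed from 10 to 85 °C at 0.5 °C/min. Tm taken from first-derivative curves. At least three runs, accurate within 0.3 °C.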

[2] = test system: Nucleic Acid; experiment: Binding affinity to 5'-TGGAGTGTGACAATGGTG cDNA (unknown origin) assessed as melting temperature at 100 mM by UV-thermal denaturation assay; format: nucleic-acid assay; settings: 100 mM NaCl; in short: as §1
[3] = Binding affinity to 5'-UGGAGUGUGACAAUGGUG RNA (unknown origin) at 1 uM by circular dichroism analysis
In short: (§2)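 CD spectra of 1 µM complexes in 10 mM sodium phosphate pH 7.0 with 10 mM NaCl, annealed 90 °C for 5 min and slow-cooled to room temperature. Recorded at room temperature from 320 to 210 nm at 100 nm/min in a 1 cm path cuvette. At least 8 scans averaged.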

[4] = Binding affinity to 5'-TGGAGTGTGACAATGGTG cDNA (unknown origin) at 1 uM by circular dichroism analysis; in short: as §2
[5] = test system: Nucleic Acid; experiment: Binding affinity to 5'-UGGAGUGUGACAAUGGUG RNA (unknown origin) assessed as melting temperature at 10 mM by UV-thermal denaturation assay; format: nucleic-acid assay; settings: 10 mM NaCl; in short: as §1
[6] = test system: Nucleic Acid; experiment: Binding affinity to 5'-UGGAGUGUGACAAUGGUG RNA (unknown origin) assessed as melting temperature at 100 mM by UV-thermal denaturation assay; format: nucleic-acid assay; settings: 100 mM NaCl; in short: as §1
[7] = test system: Nucleic Acid; experiment: Binding affinity to 5'-TGGAGTGTGACAATGGTG cDNA (unknown origin) assessed as melting temperature at 10 mM by UV-thermal denaturation assay; format: nucleic-acid assay; settings: 10 mM NaCl; in short: as §1
[8] = test system: Nucleic Acid; experiment: Binding affinity to 5'-UGGAGUGAGACAAUGGUG mismatch RNA (unknown origin) assessed as melting temperature at 100 mM by UV-thermal denaturation assay; format: nucleic-acid assay; settings: 100 mM NaCl; in short: as §1

Compound | Tm [1] | Tm [2] | Activity [3] | Activity [4] | Tm [5] | Tm [6] | Tm [7] | Tm [8]
Cc1cn(CC(=O)N(CCNC(=O)CN(CCNC(=O)CN(CCNC(=O)CN(CCNC(=O)CN(CCNC(=O)CN(CCN)C(=O)Cn2ccc(N)nc2=O)C(=O)Cn2cnc3c(N)ncnc32)C(=O)Cn2cc(C)c(=O)[nH]c2=O)C(=O)Cn2cc(C)c(=O)[nH]c2=O)C(=O)Cn2cnc3c(=O)[nH]c(N)nc32)CC(=O)NCCN(CC(=O)NCCN(CC(=O)NCCN(CC(=O)NCCN(CC(=O)NCCN(CC(=O)NCCN(CC(=O)N[C@@H](CCCCN)C(N)=O)C(=O)Cn2cc(C)c(=O)[nH]c2=O)C(=O)Cn2ccc(N)nc2=O)C(=O)Cn2cnc3c(N)ncnc32)C(=O)Cn2ccc(N)nc2=O)C(=O)Cn2cnc3c(N)ncnc32)C(=O)Cn2ccc(N)nc2=O)c(=O)[nH]c1=O | 55.1 °C | 60.1 °C | Active | Active | 66.1 °C | 63.7 °C | 64.6 °C | 53 °C
Cc1cn(CC(=O)N(CCNC(=O)CN(CCNC(=O)CN(CCNC(=O)CN(C(=O)Cn2cc(C)c(=O)[nH]c2=O)[C@H]2C[C@@H](CNC(=N)N)N(C(=O)CN(CCNC(=O)CN(CCN)C(=O)Cn3ccc(N)nc3=O)C(=O)Cn3cnc4c(N)ncnc43)C2)C(=O)Cn2cc(C)c(=O)[nH]c2=O)C(=O)Cn2cnc3c(=O)[nH]c(N)nc32)CC(=O)NCCN(CC(=O)NCCN(CC(=O)NCCN(CC(=O)NCCN(CC(=O)NCCN(CC(=O)NCCN(CC(=O)N[C@@H](CCCCN)C(N)=O)C(=O)Cn2cc(C)c(=O)[nH]c2=O)C(=O)Cn2ccc(N)nc2=O)C(=O)Cn2cnc3c(N)ncnc32)C(=O)Cn2ccc(N)nc2=O)C(=O)Cn2cnc3c(N)ncnc32)C(=O)Cn2ccc(N)nc2=O)c(=O)[nH]c1=O | 53.6 °C | 56.3 °C | Active | Active | 68.1 °C | 60.7 °C | 60.6 °C | 46.8 °C
Cc1cn(CC(=O)N(CCNC(=O)CN(CCNC(=O)CN(CCN)C(=O)Cn2ccc(N)nc2=O)C(=O)Cn2cnc3c(N)ncnc32)CC(=O)NCCN(CC(=O)NCCN(CC(=O)N2C[C@@H](N(CC(=O)NCCN(CC(=O)NCCN(CC(=O)NCCN(CC(=O)NCCN(CC(=O)NCCN(CC(=O)NCCN(CC(=O)N[C@@H](CCCCN)C(N)=O)C(=O)Cn3cc(C)c(=O)[nH]c3=O)C(=O)Cn3ccc(N)nc3=O)C(=O)Cn3cnc4c(N)ncnc43)C(=O)Cn3ccc(N)nc3=O)C(=O)Cn3cnc4c(N)ncnc43)C(=O)Cn3ccc(N)nc3=O)C(=O)Cn3cc(C)c(=O)[nH]c3=O)C[C@H]2CNC(=N)N)C(=O)Cn2cnc3c(=O)[nH]c(N)nc32)C(=O)Cn2cc(C)c(=O)[nH]c2=O)c(=O)[nH]c1=O | 47.1 °C | 48.8 °C | Active | Active | 62.7 °C | 59.4 °C | 53.7 °C | 46.3 °C

Other lines, results leading:

Tm [1] | Tm [2] | Activity [3] | Activity [4] | Tm [5] | Tm [6] | Tm [7] | Tm [8] | Compound
45.4 °C | 46.2 °C | Active | Active | 59.4 °C | 52.3 °C | 49.7 °C | 42.2 °C | Cc1cn(CC(=O)N(CCNC(=O)CN(CCNC(=O)CN(CCN)C(=O)Cn2ccc(N)nc2=O)C(=O)Cn2cnc3c(N)ncnc32)CC(=O)NCCN(CC(=O)NCCN(CC(=O)N2CC[C@H](N(CC(=O)NCCN(CC(=O)NCCN(CC(=O)NCCN(CC(=O)NCCN(CC(=O)NCCN(CC(=O)NCCN(CC(=O)N[C@@H](CCCCN)C(N)=O)C(=O)Cn3cc(C)c(=O)[nH]c3=O)C(=O)Cn3ccc(N)nc3=O)C(=O)Cn3cnc4c(N)ncnc43)C(=O)Cn3ccc(N)nc3=O)C(=O)Cn3cnc4c(N)ncnc43)C(=O)Cn3ccc(N)nc3=O)C(=O)Cn3cc(C)c(=O)[nH]c3=O)C2)C(=O)Cn2cnc3c(=O)[nH]c(N)nc32)C(=O)Cn2cc(C)c(=O)[nH]c2=O)c(=O)[nH]c1=O
51.8 °C | 53.8 °C | Active | Active | 66.3 °C | 60.1 °C | 57.1 °C | 45.7 °C | Cc1cn(CC(=O)N(CCNC(=O)CN(CCNC(=O)CN(CCNC(=O)CN(C(=O)Cn2cc(C)c(=O)[nH]c2=O)[C@H]2C[C@@H](CN)N(C(=O)CN(CCNC(=O)CN(CCN)C(=O)Cn3ccc(N)nc3=O)C(=O)Cn3cnc4c(N)ncnc43)C2)C(=O)Cn2cc(C)c(=O)[nH]c2=O)C(=O)Cn2cnc3c(=O)[nH]c(N)nc32)CC(=O)NCCN(CC(=O)NCCN(CC(=O)NCCN(CC(=O)NCCN(CC(=O)NCCN(CC(=O)NCCN(CC(=O)N[C@@H](CCCCN)C(N)=O)C(=O)Cn2cc(C)c(=O)[nH]c2=O)C(=O)Cn2ccc(N)nc2=O)C(=O)Cn2cnc3c(N)ncnc32)C(=O)Cn2ccc(N)nc2=O)C(=O)Cn2cnc3c(N)ncnc32)C(=O)Cn2ccc(N)nc2=O)c(=O)[nH]c1=O
46.7 °C | 46.6 °C | Active | Active | 60.4 °C | 57.2 °C | 51.8 °C | 44.7 °C | Cc1cn(CC(=O)N(CCNC(=O)CN(CCNC(=O)CN(CCN)C(=O)Cn2ccc(N)nc2=O)C(=O)Cn2cnc3c(N)ncnc32)CC(=O)NCCN(CC(=O)NCCN(CC(=O)N2C[C@@H](N(CC(=O)NCCN(CC(=O)NCCN(CC(=O)NCCN(CC(=O)NCCN(CC(=O)NCCN(CC(=O)NCCN(CC(=O)N[C@@H](CCCCN)C(N)=O)C(=O)Cn3cc(C)c(=O)[nH]c3=O)C(=O)Cn3ccc(N)nc3=O)C(=O)Cn3cnc4c(N)ncnc43)C(=O)Cn3ccc(N)nc3=O)C(=O)Cn3cnc4c(N)ncnc43)C(=O)Cn3ccc(N)nc3=O)C(=O)Cn3cc(C)c(=O)[nH]c3=O)C[C@H]2CN)C(=O)Cn2cnc3c(=O)[nH]c(N)nc32)C(=O)Cn2cc(C)c(=O)[nH]c2=O)c(=O)[nH]c1=O
50.8 °C | 50 °C | Active | Active | 65.5 °C | 59.9 °C | 55.8 °C | 43.3 °C | Cc1cn(CC(=O)N(CCNC(=O)CN(CCNC(=O)CN(CCNC(=O)CN(C(=O)Cn2cc(C)c(=O)[nH]c2=O)[C@H]2CCN(C(=O)CN(CCNC(=O)CN(CCN)C(=O)Cn3ccc(N)nc3=O)C(=O)Cn3cnc4c(N)ncnc43)C2)C(=O)Cn2cc(C)c(=O)[nH]c2=O)C(=O)Cn2cnc3c(=O)[nH]c(N)nc32)CC(=O)NCCN(CC(=O)NCCN(CC(=O)NCCN(CC(=O)NCCN(CC(=O)NCCN(CC(=O)NCCN(CC(=O)N[C@@H](CCCCN)C(N)=O)C(=O)Cn2cc(C)c(=O)[nH]c2=O)C(=O)Cn2ccc(N)nc2=O)C(=O)Cn2cnc3c(N)ncnc32)C(=O)Cn2ccc(N)nc2=O)C(=O)Cn2cnc3c(N)ncnc32)C(=O)Cn2ccc(N)nc2=O)c(=O)[nH]c1=O
